ChEMBL document CHEMBL1152469, “Telithromycin resistance in Streptococcus pneumoniae is conferred by a deletion in the leader sequence of erm(B) that increases rRNA methylation” (2008)
Values after ≈ are worked out from the molar mass of the structure shown.

Columns and labels:
Type in all cases: functional
Streptococcus pneumoniae [1] = assay: Antimicrobial activity against telithromycin-resistant Streptococcus pneumoniae isolate P1501016 by agar dilution method
How it was run: (§1)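 Agar dilution MICs per CLSI agar plate preparation, plates containing 5% horse blood, incubated in ambient air 20-24 h; MICs interpreted with CLSI broth microdilution breakpoints (telithromycin ≤1 µg/ml S, 2 I, ≥4 R). Reference strain S. pneumoniae ATCC49619. Induction testing run without and with erythromycin (0.25 µg/ml).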

Streptococcus pneumoniae [2] = assay: Antimicrobial activity against wild-type Streptococcus pneumoniae PC13 by agar dilution method
How it was run: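 Agar dilution MICs on plates prepared per CLSI guidance and containing 5% horse blood. Plates incubated in ambient air for 20-24 h. Interpretation used CLSI broth microdilution breakpoints, with S. pneumoniae ATCC49619 as reference strain.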

Streptococcus pneumoniae [3] = assay: Antimicrobial activity against Streptococcus pneumoniae PC13 transformant harboring 136-bp deletion in erm(B) gene by agar dilution method; how it was run: as §1
Streptococcus pneumoniae [4] = assay: Increase in erm(B) mRNA expression in Streptococcus pneumoniae PC13 transformant harboring 136-bp deletion in erm(B) gene at 0.008 ug/ml by qRT-PCR relative to baseline
How it was run: (§2)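 Cells grown in Tryptone Soya Broth at 37°C, 5% CO2 to OD600 0.2, in triplicate cultures per strain, without antibiotic or with telithromycin 0.008 µg/ml (erythromycin 0.25 µg/ml as a further condition). Cultures were then stabilised in RNAProtect Bacteria Reagent and pelleted. Total RNA was extracted and erm(B) mRNA quantified relative to untreated cultures.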

Streptococcus pneumoniae [5] = assay: Increase in erm(B) mRNA expression in wild-type Streptococcus pneumoniae PC13 at 0.008 ug/ml by qRT-PCR relative to baseline; how it was run: as §2
Streptococcus pneumoniae [6] = assay: Increase in dimethylation at position A2058 of 23S rRNA of wild type Streptococcus pneumoniae PC13 at 0.008 ug/ml by phosphorimager scanning relative to baseline
How it was run: (§3)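 Cells grown in Tryptone Soya Broth at 37°C, 5% CO2 to OD600 0.2, either untreated, with telithromycin 0.008 µg/ml, or with erythromycin 0.25 µg/ml. Total RNA extracted. A primer complementary to 23S rRNA G2061-U2079 was extended by reverse transcriptase on 1.5 pmol rRNA with dTTP, dCTP and ddGTP. Triplicate reactions run on denaturing gels beside a sequencing ladder and quantified by phosphorimager.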

Streptococcus pneumoniae [7] = assay: Increase in dimethylation at position A2058 of 23S rRNA of wild type Streptococcus pneumoniae PC13 at 0.25 ug/ml by phosphorimager scanning relative to baseline; how it was run: as §3
Streptococcus pneumoniae [8] = assay: Increase in dimethylation at position A2058 of 23S rRNA of Streptococcus pneumoniae PC13 transformant harboring 136-bp deletion in erm(B) gene at 0.008 ug/ml by phosphorimager scanning relative to baseline
How it was run: (§4)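 Cells grown in TSB at 37°C, 5% CO2 to OD600 0.2, untreated or with telithromycin (0.008 µg/ml) or erythromycin (0.25 µg/ml), three cultures per condition. Total RNA extracted. Primer extension across G2061-U2079 of 23S rRNA on 1.5 pmol rRNA with reverse transcriptase, ddGTP mix in test samples, done in triplicate. Products run on denaturing polyacrylamide gels, quantified by phosphorimager as % A2058 dimethylation.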

Streptococcus pneumoniae [9] = assay: Increase in dimethylation at position A2058 of 23S rRNA of Streptococcus pneumoniae isolate P1501016 at 0.008 ug/ml by phosphorimager scanning relative to baseline; how it was run: as §3
Streptococcus pneumoniae [10] = assay: Increase in erm(B) mRNA expression in Streptococcus pneumoniae […] transformant harboring 136-bp deletion in erm(B) gene at 0.25 ug/ml by qRT-PCR relative to baseline
How it was run: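 Strains grown in TSB at 37°C, 5% CO2 to OD600 0.2, untreated or with erythromycin (0.25 µg/ml), three cultures per condition. Cells stabilised in RNAProtect before RNA extraction. erm(B) mRNA quantified relative to the untreated culture. Means compared by paired t test at the 95% level.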

Streptococcus pneumoniae [11] = assay: Increase in erm(B) mRNA expression in wild type Streptococcus pneumoniae PC13 at 0.25 ug/ml by qRT-PCR relative to baseline
How it was run: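 Cultures grown in triplicate in Tryptone Soya Broth at 37°C, 5% CO2 to OD600 0.2, without antibiotic or with erythromycin 0.25 µg/ml. Cells stabilised in RNAProtect, then RNA extracted for relative quantification of erm(B) mRNA against untreated cells.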

Streptococcus pneumoniae [12] = assay: Increase in dimethylation at position A2058 of 23S rRNA of Streptococcus pneumoniae PC13 transformant harboring 136-bp deletion in erm(B) gene at 0.25 ug/ml by phosphorimager scanning relative to baseline; how it was run: as §4
Streptococcus pneumoniae [13] = assay: Increase in dimethylation at position A2058 of 23S rRNA of Streptococcus pneumoniae isolate P1501016 at 0.25 ug/ml by phosphorimager scanning relative to baseline; how it was run: as §3
Streptococcus pneumoniae [14] = assay: Increase in lag phase of growth for wild type Streptococcus pneumoniae PC13 assessed as doubling time at 1 ug/ml
How it was run: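 Glycerol stocks diluted 1:100 into Tryptone Soya Broth with or without erythromycin 1 µg/ml and incubated at 37°C, 5% CO2. OD600 read every 30 min, and doubling time calculated over exponential growth.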

Streptococcus pneumoniae [15] = assay: Increase in lag phase of growth for Streptococcus pneumoniae PC13 transformant harboring 136-bp deletion in erm(B) gene assessed as doubling time at 1 ug/ml
How it was run: (§5)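 Inoculated from glycerol stocks 1:100 into TSB with or without erythromycin (1 µg/ml), 37°C in 5% CO2. OD600 read every 30 min; doubling time calculated over exponential growth.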

Streptococcus pneumoniae [16] = assay: Increase in lag phase of growth for telithromycin-resistant Streptococcus pneumoniae isolate P1501016 assessed as doubling time at 1 ug/ml; how it was run: as §5

Question: How did the MIC (Streptococcus pneumoniae [1]) turn out when CC[C@H]1OC(=O)[C@H](C)C(=O)[C@H](C)[C@@H](O[C@@H]2O[C@H](C)C[C@H](N(C)C)[C@H]2O)[C@](C)(OC)C[C@@H](C)C(=O)[C@H](C)[C@H]2N(CCCCn3cnc(-c4cccnc4)c3)C(=O)O[C@]12C [TELITHROMYCIN] was run?
Answer: 8 mg/L (≈ 9.85 µM)

Question: And the MIC (Streptococcus pneumoniae [2])?
Answer: 0.06 mg/L (≈ 0.0739 µM)

Question: What about the MIC (Streptococcus pneumoniae [3]) of the same molecule?
Answer: 16 mg/L (≈ 19.7 µM)

Question: And the “fold change (FC)” value (Streptococcus pneumoniae [4])?
Answer: 1.31

Question: And the “fold change (FC)” value (Streptococcus pneumoniae [5])?
Answer: 0.66

Question: And the Activity (Streptococcus pneumoniae [6])?
Answer: 29%

Question: And the Activity (Streptococcus pneumoniae [7])?
Answer: 46%

Question: What about the Activity (Streptococcus pneumoniae [8]) of the same molecule?
Answer: 64%

Question: And the Activity (Streptococcus pneumoniae [9])?
Answer: 66%

Question: With CCC[C@@H]1C[C@@H](C(=O)N[C@@H]([C@H]2O[C@H](SC)[C@H](O)[C@@H](O)[C@H]2O)[C@H](C)Cl)N(C)C1 [CLINDAMYCIN] as the molecule, how does the MIC (Streptococcus pneumoniae [1]) read?
Answer: > 256 mg/L

Question: And the MIC (Streptococcus pneumoniae [2])?
Answer: > 256 mg/L

Question: For CN(C)[C@@H]1C(O)=C(C(N)=O)C(=O)[C@@]2(O)C(O)=C3C(=O)c4c(O)cccc4[C@@](C)(O)[C@H]3C[C@@H]12 [TETRACYCLINE], which MIC (Streptococcus pneumoniae [1]) is on record?
Answer: 4 mg/L (≈ 9 µM)

Question: And the MIC (Streptococcus pneumoniae [2])?
Answer: 16 mg/L (≈ 36 µM)

Question: And the MIC (Streptococcus pneumoniae [3])?
Answer: 16 mg/L (≈ 36 µM)

Question: For CC[C@H]1OC(=O)[C@H](C)[C@@H](O[C@H]2C[C@@](C)(OC)[C@@H](O)[C@H](C)O2)[C@H](C)[C@@H](O[C@@H]2O[C@H](C)C[C@H](N(C)C)[C@H]2O)[C@](C)(OC)C[C@@H](C)C(=O)[C@H](C)[C@@H](O)[C@]1(C)O [CLARITHROMYCIN], which MIC (Streptococcus pneumoniae [1]) is on record?
Answer: > 256 mg/L

Question: And the MIC (Streptococcus pneumoniae [2])?
Answer: > 256 mg/L

Question: What does the source list for CC[C@H]1OC(=O)[C@H](C)[C@@H](O[C@H]2C[C@@](C)(OC)[C@@H](O)[C@H](C)O2)[C@H](C)[C@@H](O[C@@H]2O[C@H](C)C[C@H](N(C)C)[C@H]2O)[C@](C)(O)C[C@@H](C)C(=O)[C@H](C)[C@@H](O)[C@]1(C)O [ERYTHROMYCIN]?
Answer: MIC (Streptococcus pneumoniae [1]): > 256 mg/L; MIC (Streptococcus pneumoniae [2]): > 256 mg/L; fold change (FC) (Streptococcus pneumoniae [10]): 4.98; fold change (FC) (Streptococcus pneumoniae [11]): 2.57; Activity (Streptococcus pneumoniae [12]): 72%; Activity (Streptococcus pneumoniae [13]): 68%; Activity (Streptococcus pneumoniae [14]): 53 min; Activity (Streptococcus pneumoniae [15]): 52.5 min; Activity (Streptococcus pneumoniae [16]): 43.3 min
